Results from article PMC7594119 (ACS Omega, 2020).

Columns and labels:
A549 cells [1] = test: Cell viability MTT assay, A549; type: cell-based; settings: Homo sapiens, A549, 72 h, read-out: IC50, cell viability
How it was run: (§1)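 Cells were seeded at 5000–5500/well in 96-well plates and exposed to test compound (0–250 μM) for 72 h. MTT (from 5 mg/mL stock in PBS, pH 7.4) was added for 4–5 h. Formazan was dissolved in DMSO and OD read at 570 nm, then converted to % viability. Data are mean ±SD, n = 3.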

MCF-7 cells [2] = test: Annexin-V/PI staining apoptosis, MCF-7; type: cell-based; settings: MCF-7, IC50 concentration, 48 h
How it was run: (§2)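 MCF-7 and A549 cells were treated with test compound or vehicle for 48 h, then harvested. They were stained with annexin-V/PI and analysed by flow cytometry to quantify apoptotic cells.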

MCF-7 cells [3] = test: Colony formation assay, MCF-7; type: cell-based; settings: MCF-7, IC50 concentration, 8–10 days
How it was run: (§3)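 MCF-7 or A549 cells were plated at about 1000–1500 cells/well in 6-well plates. They were treated with test compound for 8–10 days at 37 °C, 5% CO2, with DMSO as vehicle control. Colonies were fixed with 100% methanol, stained with crystal violet, and counted by image analysis relative to vehicle.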

A549 cells [4] = test: ROS determination; type: cell-based, human; settings: A549, IC50 dose, 5–6 h
How it was run: (§4)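 MCF-7 and A549 cells were treated with test compound or DMSO vehicle for 5–6 h. They were then loaded with 10 μM H2DCFDA for 30 min, trypsinized, and washed twice with PBS. Total ROS was measured by flow cytometry.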

A549 cells [5] = test: Colony formation assay, A549; type: cell-based, human; settings: A549, IC50 concentration, 8–10 days
How it was run: as §3

[6] = tested on: CDK6 expression in MCF-7 cells; test: CDK6 protein expression; type: cell-based; settings: MCF-7, IC50 dose
How it was run: (§5)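 MCF-7 and A549 cells were treated with test compound or vehicle for a stipulated time, then harvested by trypsinization. They were lysed in RIPA buffer and protein was quantified by BCA. CDK6 was detected by Western blot with anti-CDK6 antibody, and band intensity was normalized to β-actin loading control.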

A549 cells [7] = test: Annexin-V/PI staining apoptosis, A549; type: cell-based, human; settings: A549, IC50 concentration, 48 h
How it was run: as §2

CDK6 [8] = target: T1, CDK6 (Homo sapiens, UniProt Q00534); test: Isothermal titration calorimetry with CDK6; settings: ITC, 25 °C, one binding site model
How it was run: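 Recombinant CDK6 was expressed from pET28a+ in E. coli Codon+ cells (IPTG induction at 18 °C) and purified on Ni-NTA. Protein was dialysed against 25 mM Tris, 200 mM MgCl2, with ligand dissolved in the same buffer and 1% v/v DMSO added to protein. At 25 °C, 500 μM test compound in the syringe was titrated into 15 μM CDK6. Buffer-titration heats were subtracted before fitting n, ΔH and Ka.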

MCF-7 cells [9] = test: Cell viability MTT assay, MCF-7; type: cell-based; settings: Homo sapiens, MCF7, 72 h, read-out: IC50, cell viability
How it was run: as §1

[10] = tested on: CDK6 expression in A549 cells; test: CDK6 protein expression; type: cell-based, human; settings: A549, IC50 dose
How it was run: as §5

CDK6 [11] = target: T1, CDK6; test: Kinase inhibition; type: biochemical
How it was run: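 Purified recombinant CDK6 (pET28a+, E. coli Codon+ expression, Ni-NTA) at 1 μM was incubated with 50 μM fresh ATP and increasing test compound (0–10 μM) for 1 h at 25 °C. Malachite green stopped the reaction, with colour developed 15–20 min at room temperature.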

CDK6 [12] = target: T1, CDK6; test: Fluorescence quenching binding studies with CDK6; settings: for Kq (bimolecular quenching rate constant): Kq=Ksv/τ0; for ΔG: van't Hoff; for Kd: K (binding constant, modified Stern–Volmer)
MCF-7 cells [13] = test: ROS determination; type: cell-based; settings: MCF-7, IC50 dose, 5–6 h
How it was run: as §4

[14] = van't Hoff plot over 15, 25, 30 °C, same value printed at each temperature

T1 sequence (Q00534 whole entry): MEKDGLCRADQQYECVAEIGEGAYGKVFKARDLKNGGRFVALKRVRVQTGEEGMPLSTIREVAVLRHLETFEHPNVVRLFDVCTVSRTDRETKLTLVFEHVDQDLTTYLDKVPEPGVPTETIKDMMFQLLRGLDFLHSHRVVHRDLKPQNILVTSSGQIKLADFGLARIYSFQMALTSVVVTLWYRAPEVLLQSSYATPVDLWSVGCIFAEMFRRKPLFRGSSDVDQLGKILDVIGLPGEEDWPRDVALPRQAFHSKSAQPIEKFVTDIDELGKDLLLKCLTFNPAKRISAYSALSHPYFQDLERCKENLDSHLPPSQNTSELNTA

O=c1c(O)c(-c2ccc(O)c(O)c2)oc2cc(O)cc(O)c12 [quercetin]
IC50 (A549 cells [1]): 52.4 ± 2.44 µM | cells in which apoptosis is induced (MCF-7 cells [2]): ~21.10% | effect on colonization (colony formation) (MCF-7 cells [3]): significantly decreases the colonization | effect on ROS production (A549 cells [4]): decreases the production of ROS | effect on colonization (colony formation) (A549 cells [5]): significantly decreases the colonization | effect on CDK6 expression [6]: decreases the CDK6 expression | cells in which apoptosis is induced (A549 cells [7]): ~16.22% | ΔH (CDK6 [8]): -112 ± 0.457 kcal/mol | ΔS (CDK6 [8]): −351 cal/mol/deg | IC50 (MCF-7 cells [9]): 41.8 ± 2.21 µM | effect on CDK6 expression [10]: decreases the CDK6 expression | IC50 (CDK6 [11]): 5.89 µM | Ksv (Stern–Volmer constant) (CDK6 [12]; 15 °C): 16.3 10^4 M^–1 | n (number of binding sites) (CDK6 [12]; 15 °C): 1.35 | Kq (bimolecular quenching rate constant) (CDK6 [12]; 15 °C): 6.03 10^13 M^–1 s^–1 | ΔG (CDK6 [12]; 15 °C): –9.400 kcal mol^–1 | Ksv (Stern–Volmer constant) (CDK6 [12]; 25 °C): 13.6 10^4 M^–1 | TΔS (CDK6 [12]; 25 °C): 2.46 kcal mol^–1 | n (number of binding sites) (CDK6 [12]; 25 °C): 1.33 | Kq (bimolecular quenching rate constant) (CDK6 [12]; 25 °C): 5.03 10^13 M^–1 s^–1 | ΔG (CDK6 [12]; 25 °C): –9.482 kcal mol^–1 | Ksv (Stern–Volmer constant) (CDK6 [12]; 30 °C): 12.2 10^4 M^–1 | TΔS (CDK6 [12]; 30 °C): 2.50 kcal mol^–1 | n (number of binding sites) (CDK6 [12]; 30 °C): 1.33 | Kq (bimolecular quenching rate constant) (CDK6 [12]; 30 °C): 4.51 10^13 M^–1 s^–1 | ΔG (CDK6 [12]; 30 °C): –9.524 kcal mol^–1 | Kd (CDK6 [12]; 15 °C): 0.0769 µM | Kd (CDK6 [12]; 25 °C): 0.104 µM | Kd (CDK6 [12]; 30 °C): 0.143 µM | ΔH (CDK6 [12]; [14]): –7.019 kcal mol^–1 | ΔS (CDK6 [12]; [14]): 8.267 cal mol^–1 K^–1 | effect on ROS production (MCF-7 cells [13]): decreases the production of ROS
